The values below come from ChEMBL document CHEMBL3588770, “Novel spirohydantoin derivative as a potent multireceptor-active antipsychotic and antidepressant agent” (Bioorg Med Chem, 2015).

As usually defined, the Ki is a measure of affinity in units of concentration, obtained from inhibition or displacement. A low value points to tighter binding.

The structures appear in SMILES notation. Active and inactive are the calls of the source. The calls are words filed in the database; no cut-off is given here. Some results are limits rather than exact numbers.

Data set [1] has as its target T1, 5-hydroxytryptamine receptor 1A (Rattus norvegicus, UniProt P19327).
T1 sequence (P19327 whole entry): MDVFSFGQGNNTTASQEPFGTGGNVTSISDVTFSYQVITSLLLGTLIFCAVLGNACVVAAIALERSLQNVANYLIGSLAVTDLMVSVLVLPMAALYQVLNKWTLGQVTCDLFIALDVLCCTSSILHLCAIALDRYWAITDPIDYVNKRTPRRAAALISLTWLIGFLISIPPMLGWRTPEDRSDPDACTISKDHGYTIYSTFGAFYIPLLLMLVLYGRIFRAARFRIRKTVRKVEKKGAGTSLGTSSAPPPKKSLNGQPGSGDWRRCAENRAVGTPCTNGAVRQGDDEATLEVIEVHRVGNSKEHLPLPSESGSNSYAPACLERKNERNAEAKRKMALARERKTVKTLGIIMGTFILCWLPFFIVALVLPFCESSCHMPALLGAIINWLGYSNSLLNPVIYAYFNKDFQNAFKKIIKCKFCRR
Kind of data set: Displacement of [3H]-8-OH-DPAT from 5-HT1A receptor in rat hippocampal membrane by liquid scintillation analysis. In kind it is cell membranes, Hippocampus. The gist of the method: (§1)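 Native rat membranes were used: hippocampus with [3H]-8-OH-DPAT (170 Ci/mmol) and 5-HT for non-specific binding; cortex with [3H]-ketanserin (88.0 Ci/mmol) and methysergide; hypothalamus with [3H]-5-CT (34.5 Ci/mmol) and 5-HT. Compounds were tested in triplicate at 7–8 concentrations (10⁻¹¹–10⁻⁴ M). Read-out was liquid scintillation counting. Ki came from nonlinear regression with Cheng-Prusoff, as the mean of at least two experiments.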
Background: Loss of bound radioactivity is the signal in a displacement assay; it reports binding, not function.

Data set [2] concerns the target 5-hydroxytryptamine receptor 7 (Rattus norvegicus, UniProt P32305). Nature of the data set: Displacement of [3H]-5-CT from 5-HT7 receptor in rat hypothalamic membrane by liquid scintillation analysis. In kind it is cell membranes. The gist of the method:
as §1

Data set [3] concerns the target 5-hydroxytryptamine receptor 2A (Rattus norvegicus, UniProt P14842). Kind of data set: Displacement of [3H]ketanserin from 5-HT2A receptor in rat cortical membrane by liquid scintillation analysis. In kind it is cell membranes. An outline of the steps:
as §1

The target in another data set is D(2) dopamine receptor (Rattus norvegicus, UniProt P61169). Kind of data set: Displacement of [3H]spiperone from D2 receptor in rat striatum by liquid scintillation counting analysis. The gist of the method: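 Rat striatal membranes with [3H]-spiperone. Compounds were tested in triplicate at 7–8 concentrations (10⁻¹¹–10⁻⁴). Ki values were calculated.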
Chain of D(2) dopamine receptor (P61169 whole entry): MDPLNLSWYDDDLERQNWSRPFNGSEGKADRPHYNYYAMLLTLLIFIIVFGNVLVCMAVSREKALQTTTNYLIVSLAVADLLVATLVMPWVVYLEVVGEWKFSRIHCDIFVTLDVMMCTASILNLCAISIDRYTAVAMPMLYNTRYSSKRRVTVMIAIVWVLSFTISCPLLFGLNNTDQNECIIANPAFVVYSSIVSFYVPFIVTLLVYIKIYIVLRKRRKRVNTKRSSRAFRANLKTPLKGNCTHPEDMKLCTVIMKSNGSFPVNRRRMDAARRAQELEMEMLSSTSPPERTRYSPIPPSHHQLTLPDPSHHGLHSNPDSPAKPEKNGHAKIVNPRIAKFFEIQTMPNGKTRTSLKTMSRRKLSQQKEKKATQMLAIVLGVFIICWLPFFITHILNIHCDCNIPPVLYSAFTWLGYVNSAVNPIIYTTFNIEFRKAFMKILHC
Data set [4] has as its system Mus musculus. Nature of the data set: Anti-depressant like activity in Swiss albino mouse assessed as shortening of immobility time at 0.01 to 0.1 mg/kg, ip by forced swim test. In kind it is functional, organism-based.
The test system of data set [5] is Mus musculus. Nature of the data set: Toxicity in ip dosed CD-1 mouse assessed as minimum dose required for induction of catalepsy by bar test. In kind it is organism-based. The conditions noted are these: in vivo. The gist of the method: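 Male CD-1 mice, 10 per group, given compound i.p. (1% Tween 80 suspension). Forelimbs were placed on a horizontal rod 4 cm high at 30, 60 and 120 min. Catalepsy was scored up to 3 (≥60 s on bar). Minimum cataleptogenic dose is the lowest dose giving a mean score ≥1 at any of those times.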

The subject of data set [6] is Mus musculus. Kind of data set: Antianxiety-like activity in Swiss albino mouse assessed as number of punished crossings at 0.06 to 0.5 mg/kg, ip by four-plate test. In kind it is functional, organism-based. An outline of the steps:
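Four-plate test in male Swiss albino mice, 8-10 per dose, dosed i.p. in Tween 80 vehicle. After 15-s habituation, a 0.8 mA, 0.5 s foot shock was given at each plate crossing, with a 3 s shock-free interval. Punished crossings were counted over a 1-min session.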

Data set [7] concerns Mus musculus. Nature of the data set: Antipsychotic activity in ip dosed CD-1 mouse assessed as inhibition of D-amphetamine-induced hyperlocomotor activity. In kind it is functional, organism-based. An outline of the steps: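 Male CD-1 mice, 8-10 per dose. d-Amphetamine was given s.c. 30 min pretest; test compound i.p. 60 min pretest in 1% Tween 80. After 30 min habituation in the activity monitor, ambulation crossings were counted for 1 h, recorded every 5 min.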

The test system of data set [8] is Mus musculus. Kind of data set: Toxicity in ip dosed spontaneous locomotor activity CD-1 mouse model assessed as dose required to cause sedation. In kind it is organism-based. Conditions: in vivo. An outline of the steps: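 CD-1 mice, 8-10 per dose, with compound given i.p. in 1% Tween 80 suspension 60 min before testing. After 30 min habituation in individual cages, ambulation (channel crossings) was counted over 1 h, recorded every 5 min. Mean ± SEM, one-way ANOVA with Bonferroni test.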

Chain of 5-hydroxytryptamine receptor 7 (P32305 whole entry): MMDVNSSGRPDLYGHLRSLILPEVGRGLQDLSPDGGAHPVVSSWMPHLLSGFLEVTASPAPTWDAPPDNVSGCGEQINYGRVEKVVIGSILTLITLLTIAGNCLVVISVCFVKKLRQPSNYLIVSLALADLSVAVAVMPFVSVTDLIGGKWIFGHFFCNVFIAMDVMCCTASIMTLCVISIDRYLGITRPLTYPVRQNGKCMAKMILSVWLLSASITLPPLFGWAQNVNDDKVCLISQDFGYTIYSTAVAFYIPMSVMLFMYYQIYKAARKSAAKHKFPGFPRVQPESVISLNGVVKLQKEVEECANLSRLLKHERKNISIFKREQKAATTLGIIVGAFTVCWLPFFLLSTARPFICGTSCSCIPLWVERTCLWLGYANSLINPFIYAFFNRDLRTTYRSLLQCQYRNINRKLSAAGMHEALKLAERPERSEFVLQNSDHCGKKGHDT
Chain of 5-hydroxytryptamine receptor 2A (P14842 whole entry): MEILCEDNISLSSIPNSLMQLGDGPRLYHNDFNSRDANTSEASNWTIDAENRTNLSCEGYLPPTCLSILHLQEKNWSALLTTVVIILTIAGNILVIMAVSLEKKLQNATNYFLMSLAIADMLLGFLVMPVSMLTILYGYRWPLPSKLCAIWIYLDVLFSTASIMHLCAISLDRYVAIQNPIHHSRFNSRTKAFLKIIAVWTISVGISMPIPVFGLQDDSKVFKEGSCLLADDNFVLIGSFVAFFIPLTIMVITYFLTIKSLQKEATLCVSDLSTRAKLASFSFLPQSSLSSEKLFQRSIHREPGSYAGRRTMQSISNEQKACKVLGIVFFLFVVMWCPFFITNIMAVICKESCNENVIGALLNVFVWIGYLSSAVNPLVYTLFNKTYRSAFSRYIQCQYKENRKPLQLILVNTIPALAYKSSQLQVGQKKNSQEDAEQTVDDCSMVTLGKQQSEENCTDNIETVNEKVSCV

Consider `O=C1NC2(CCC(c3ccccc3)CC2)C(=O)N1CCCCN1CCN(c2ccccc2)CC1` (centres undefined), for which the Ki was 35 nM in data set [1], 515 nM in data set [2] and 48 nM in data set [3].

For `O=C1NC2(CCCc3ccccc32)C(=O)N1CCCCN1CCN(c2ccccc2)CC1` (centres undefined), the Ki in data set [1] turned out to be 13 nM; at D(2) dopamine receptor, 743 nM; in data set [2] it was 116 nM; in data set [3], 77 nM.

With `COc1ccccc1N1CCN(CCCCN2C(=O)NC3(CCCCC3c3ccccc3)C2=O)CC1` (centres undefined), the Ki in [1] worked out at 42 nM; in [2] it was 63 nM; in data set [3], 498 nM.

For the molecule `O=C1NC2(CCC(c3ccccc3)CC2)C(=O)N1CCCCN1CCN(c2cccc(Cl)c2)CC1` (centres undefined), the Ki in data set [1] was 30 nM; on D(2) dopamine receptor, above 10000 nM; in data set [2] it was 768 nM; in data set [3], 38 nM.

For `O=C1CCc2ccc(OCCCCN3CCN(c4cccc(Cl)c4Cl)CC3)cc2N1` [ARIPIPRAZOLE], the inhibition result in the data set with Mus musculus [4] was “inactive”. The Activity in the data set with Mus musculus [5] and in the data set with Mus musculus [8] was 1 mg/kg in each case. Moreover, the outcome in the data set on Mus musculus [6] was inactive. For the same molecule, the inhibition entry in the data set with Mus musculus [7] was “Dose-dependent effect”.

Regarding `O=C1NC2(CCC(c3ccccc3)CC2)C(=O)N1CCCCN1CCN(c2cccc(C(F)(F)F)c2)CC1` (centres undefined), the inhibitory constant (Ki) was 22 nM in data set [1], above 10000 nM on D(2) dopamine receptor, 379 nM in data set [2] and 122 nM in [3].

With `O=C1NC2(CCCc3ccccc32)C(=O)N1CCCCN1CCN(c2cccc(C(F)(F)F)c2)CC1` (centres undefined), the Ki in data set [1] came to 5.3 nM; on D(2) dopamine receptor, 608 nM; in data set [2], 117 nM; in data set [3] it was 157 nM.

For `O=C1NC2(CCCCC2c2ccccc2)C(=O)N1CCCCN1CCN(c2ccccc2)CC1` (centres undefined), the figures for the Ki in data set [1], in [2] and in data set [3] were 306 nM, 1500 nM and 414 nM, respectively.

For the molecule `COc1ccccc1N1CCN(CCCCN2C(=O)NC3(CCC(c4ccccc4)CC3)C2=O)CC1` (centres undefined), the inhibition constant Ki in data set [1] is 3 nM; on D(2) dopamine receptor, 79 nM; in data set [2] it was 130 nM; in data set [3], 75 nM.

Turning to `O=C1NC2(CCc3ccccc32)C(=O)N1CCCCN1CCN(c2ccccc2)CC1` (centres undefined), the figures for the inhibition constant Ki in data set [1], in [2] and in data set [3] were 75 nM, 93 nM and 111 nM, respectively.

Take `O=C1NC2(CCCCC2c2ccccc2)C(=O)N1CCCCN1CCN(c2cccc(Cl)c2)CC1` (centres undefined): the Ki in data set [1] amounted to 113 nM; in data set [2], 43 nM; in data set [3], 171 nM.

As to `O=C1NC2(CCc3ccccc32)C(=O)N1CCCCN1CCN(c2cccc(C(F)(F)F)c2)CC1` (centres undefined), the Ki stood at 6 nM in data set [1], 412 nM on D(2) dopamine receptor, 67 nM in data set [2] and 87 nM in data set [3].
